Active and inactive are the calls of the source. The rule behind the calls is not given here.
Columns and labels:
AGS [1] = assay: Antiproliferative activity against human AGS cells after 48 hrs by CCK8 assay; format: functional, cell-based
Procedure, shortened: (§1)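 Cells seeded at 6 × 10^3 cells/well and left 12 h at 37 °C, 5% CO2. Medium then replaced with serial compound dilutions, bortezomib as positive control. After 48 h, CCK-8 added for 4 h and absorbance read at 450 nm. Three repeats; IC50 from normalized nonlinear regression of inhibition curves.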

K562 = assay: Antiproliferative activity against human K562 cells after 48 hrs by CCK8 assay; format: functional, cell-based; conditions: K562, 48 h; procedure, shortened: as §1
HCT-116 = assay: Antiproliferative activity against human HCT116 cells after 48 hrs by CCK8 assay; format: functional, cell-based; conditions: HCT-116, 48 h; procedure, shortened: as §1
BXPC-3 = assay: Antiproliferative activity against human BxPC3 cells after 48 hrs by CCK8 assay; format: functional, cell-based; conditions: BXPC-3, 48 h; procedure, shortened: as §1
SK-OV-3 = assay: Antiproliferative activity against human SKOV3 cells after 48 hrs by CCK8 assay; format: functional, cell-based; conditions: SK-OV-3, 48 h; procedure, shortened: as §1
[2] = Hemolytic activity against rabbit erythrocytes assessed as hemolysis at 100 uM measured after 1 hr; format: ADME, cell-based, Oryctolagus cuniculus, Erythrocyte; conditions: read-out: Activity
Procedure, shortened: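 Rabbit erythrocytes pelleted at 3000 rpm for 10 min, washed twice and resuspended in PBS. Mixed 1:1 with 200 μM compound solution in PBS, 1 h at 37 °C. PBS served as 0% and 1% Triton X-100 as 100% hemolysis. After centrifugation, supernatant hemoglobin read at 540 nm; % hemolysis calculated relative to the Triton and PBS controls.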

[3] = Antiproliferative activity against human LO2 cells after 48 hrs by CCK8 assay; format: cell-based, L02; conditions: read-out: LC50
[4] = Selectivity index, ratio of IC50 for HEK293T cells to IC50 for human AGS cells; format: toxicity; conditions: HEK293T cells versus AGS cells, read-out: Ratio IC50
[5] = Selectivity index, ratio of IC50 for human LO2 cells to IC50 for human AGS cells; format: toxicity; conditions: LO2 cells versus AGS cells, read-out: Ratio IC50
[6] = molecular target: T1, NEDD8 activating enzyme (Homo sapiens) (UniProt Q8TBC4+Q13564); assay: Inhibition of recombinant human NAE assessed as reduction in Ubc12-NEDD8 conjugation level pretreated for 10 mins followed by Mg2+ and ATP addition measured after 60 mins by Western blot analysis; format: protein-complex assay
Procedure, shortened: (§2)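 Cell-free assay with recombinant human NAE 2.5 µM, NEDD8 250 µM and E2 Ubc12 50 µM (stock concentrations) plus inhibitor, preincubated 10 min at 37 °C. Reaction started with 10 mM Mg2+/ATP (stock), run 60 min at 37 °C, quenched with EDTA. Non-reducing 15% SDS-PAGE, Ubc12-NEDD8 thioester detected by western blot. No-ATP negative control.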

[7] = molecular target: T1, NEDD8 activating enzyme (Homo sapiens); assay: Inhibition of NAE in human AGS cells assessed as reduction in Cullins-NEDD8 conjugation level after 24 hrs by Western blot analysis; format: cell-based
Procedure, shortened: (§3)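 AGS cells given 2, 4, 6, 8 or 10 μM compound or 0.1% DMSO for 24 h, washed in ice-cold PBS and lysed in RIPA on ice. Equal protein loads run by SDS-PAGE: non-reducing for NEDD8/SUMO/Ub conjugates, reducing for p27, NRF2, CDT1 and cleaved caspase-3. Blotted to PVDF with primary antibody overnight at 4 °C and HRP secondary, ECL detection, densitometry. Three repeats.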

[8] = molecular target: T1, NEDD8 activating enzyme (Homo sapiens); assay: Inhibition of NAE-mediated CRL neddylation in human AGS cells assessed as increase in NRF2 level up to 10 uM after 24 hrs by Western blot analysis; format: cell-based; procedure, shortened: as §3
[9] = molecular target: Aurora kinase A (Homo sapiens) (UniProt O14965); assay: Inhibition of AurA (unknown origin) at 30 uM relative to control
[10] = molecular target: Cyclin-dependent kinase 1 (Homo sapiens) (UniProt P06493); assay: Inhibition of CDK1 (unknown origin) at 30 uM relative to control
[11] = molecular target: Serine/threonine-protein kinase Chk2 (Homo sapiens) (UniProt O96017); assay: Inhibition of CHK2 (unknown origin) at 30 uM relative to control
Homo sapiens = organism: Homo sapiens; assay: Inhibition of UAE (unknown origin) assessed as reduction in Ubc10-Ub conjugation level up to 10 uM pretreated for 10 mins followed by Mg2+ and ATP addition measured after 60 mins by Western blot analysis
Procedure, shortened: as §2, with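 “UAE” for “recombinant human NAE”, “Ub” for “NEDD8”, “Ubc10” for “Ubc12”, “Ubc10-Ub” for “Ubc12-NEDD8”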

AGS [12] = assay: Induction of apoptosis in human AGS cells assessed as live cells at 4 uM after 36 hrs by Annexin-V-FITC/propidium iodide staining based flow cytometry (reference value: 92.84%); format: functional
AGS [13] = assay: Induction of apoptosis in human AGS cells assessed as late apoptotic cells at 4 uM after 36 hrs by Annexin-V-FITC/propidium iodide staining based flow cytometry (reference value: 1.71%); format: functional
AGS [14] = assay: Induction of apoptosis in human AGS cells assessed as necrotic cells at 4 uM after 36 hrs by Annexin-V-FITC/propidium iodide staining based flow cytometry (reference value: 1.01%); format: functional
AGS [15] = assay: Induction of apoptosis in human AGS cells assessed as live cells at 6 uM after 36 hrs by Annexin-V-FITC/propidium iodide staining based flow cytometry (reference value: 92.84%); format: functional
AGS [16] = assay: Induction of apoptosis in human AGS cells assessed as early apoptotic cells at 6 uM after 36 hrs by Annexin-V-FITC/propidium iodide staining based flow cytometry (reference value: 4.44%); format: functional
AGS [17] = assay: Induction of apoptosis in human AGS cells assessed as late apoptotic cells at 6 uM after 36 hrs by Annexin-V-FITC/propidium iodide staining based flow cytometry (reference value: 1.71%); format: functional
AGS [18] = assay: Induction of apoptosis in human AGS cells assessed as live cells at 8 uM after 36 hrs by Annexin-V-FITC/propidium iodide staining based flow cytometry (reference value: 92.84%); format: functional
AGS [19] = assay: Induction of apoptosis in human AGS cells assessed as early apoptotic cells at 8 uM after 36 hrs by Annexin-V-FITC/propidium iodide staining based flow cytometry (reference value: 4.44%); format: functional
AGS [20] = assay: Cell cycle arrest in human AGS cells assessed as accumulation at sub-G1 phase at 4 uM after 24 hrs by propidium iodide staining based flow cytometry; format: functional
Procedure, shortened: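 AGS cells seeded at 1 × 10^5/well and attached 24 h at 37 °C, 5% CO2. Exposed to 4 μM compound for varying times, then fixed in 70% ethanol at −20 °C overnight. Stained with PI/RNase buffer 15–20 min in the dark; 20000 cells per sample read by flow cytometry (488 nm excitation, FL-3 630 nm). Three repeats.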

AGS [21] = assay: Synergistic antiproliferative activity against human AGS cells assessed as combination index constant at 1.5 uM after 48 hrs in presence of 5 nM BTZ by CCK8 assay; format: functional
Procedure, shortened: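 AGS cells at 6×10^3/well attached for 12 h, then exposed for 48 h to compound, bortezomib, or both at set concentrations. CCK-8 added for 4 h, then OD read at 450 nm. Inhibition rates E used for q = E(combo)/(E1+E2−E1×E2). Triplicate experiments.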

Sequence of Serine/threonine-protein kinase Chk2 (Homo sapiens) (O96017 whole entry): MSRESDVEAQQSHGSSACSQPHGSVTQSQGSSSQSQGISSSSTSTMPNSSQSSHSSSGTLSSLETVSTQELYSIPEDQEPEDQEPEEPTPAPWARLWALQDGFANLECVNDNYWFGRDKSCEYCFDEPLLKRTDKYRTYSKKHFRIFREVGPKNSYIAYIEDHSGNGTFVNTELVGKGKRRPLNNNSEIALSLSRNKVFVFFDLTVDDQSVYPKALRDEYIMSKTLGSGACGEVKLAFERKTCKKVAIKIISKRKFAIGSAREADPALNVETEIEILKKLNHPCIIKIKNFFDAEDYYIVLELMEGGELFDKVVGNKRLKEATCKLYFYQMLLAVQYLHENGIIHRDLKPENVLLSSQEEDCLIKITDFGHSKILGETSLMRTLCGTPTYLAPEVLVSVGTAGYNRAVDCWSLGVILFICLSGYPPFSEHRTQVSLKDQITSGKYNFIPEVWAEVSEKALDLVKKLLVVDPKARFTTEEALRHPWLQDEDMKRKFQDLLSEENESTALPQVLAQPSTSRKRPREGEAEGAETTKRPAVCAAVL
Sequence of Cyclin-dependent kinase 1 (Homo sapiens) (P06493 whole entry, looked up): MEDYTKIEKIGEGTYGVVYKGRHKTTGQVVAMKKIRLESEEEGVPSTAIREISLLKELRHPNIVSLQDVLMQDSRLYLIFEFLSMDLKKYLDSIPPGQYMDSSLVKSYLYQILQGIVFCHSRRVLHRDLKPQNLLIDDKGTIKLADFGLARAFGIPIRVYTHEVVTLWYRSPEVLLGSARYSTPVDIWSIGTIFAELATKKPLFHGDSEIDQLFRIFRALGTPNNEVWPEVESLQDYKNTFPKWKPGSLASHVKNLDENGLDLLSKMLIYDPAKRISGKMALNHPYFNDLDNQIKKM
Sequence of Aurora kinase A (Homo sapiens) (O14965 whole entry): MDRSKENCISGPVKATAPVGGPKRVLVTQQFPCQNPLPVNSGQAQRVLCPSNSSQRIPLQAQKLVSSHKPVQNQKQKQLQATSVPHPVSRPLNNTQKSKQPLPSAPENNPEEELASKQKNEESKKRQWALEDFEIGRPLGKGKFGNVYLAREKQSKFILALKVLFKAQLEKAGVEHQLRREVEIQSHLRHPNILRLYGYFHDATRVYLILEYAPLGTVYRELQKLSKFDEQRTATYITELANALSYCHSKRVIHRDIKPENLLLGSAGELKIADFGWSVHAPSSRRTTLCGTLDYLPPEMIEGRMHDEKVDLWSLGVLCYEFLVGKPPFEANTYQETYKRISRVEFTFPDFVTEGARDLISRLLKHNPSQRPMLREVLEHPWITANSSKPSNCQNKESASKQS

With `O=c1cc(-c2ccc(-c3ccccc3)cc2)c2ccc(N3CCC(NCCc4ccccc4)CC3)cc2o1` the IC50 (AGS [1]) was 760 nM, the IC50 (K562) was 2450 nM and the IC50 (HCT-116) was 1330 nM. For the same compound, the IC50 (BXPC-3) was 2800 nM, the IC50 (SK-OV-3) was 3.29 µM and the hemolysis at 1 h, 100 µM [2] was < 10%. For the same compound, the CC50 at 48 h [3] was 13.5 µM, the selectivity ratio [4] was 14 to 18 and the selectivity ratio [5] was 14 to 18. The inhibition [6] was “Dose-dependent effect”, the inhibition [7] was “Dose-dependent effect” and the inhibition [8] was “Active”. It also gave an inhibition [9] of 6.03%, an inhibition [10] of -1.18% and an inhibition [11] of 9.44%. For the same compound, the inhibition (Homo sapiens) was “Active”, the Activity (AGS [12]) was 80.7% and the Activity (AGS [13]) was 10.51%. It also gave an Activity (AGS [14]) of 1.03%, an Activity (AGS [15]) of 14.99% and an Activity (AGS [16]) of 45.91%. For the same compound, the Activity (AGS [17]) was 35.77%, the Activity (AGS [18]) was 9.88% and the Activity (AGS [19]) was 50.39%. The Activity (AGS [20]) was “Active” and the CI (AGS [21]) was 1.15.
